Measurements collected from several papers.
Lines come from different studies, so protocols differ.
Organism: Pseudomonas aeruginosa
Read-out: microbial growth

CCCCCCC#Cc1cncc(-c2nnc(SCc3ccc([N+](=O)[O-])o3)n2CCCN)c1
MIC (broth dilution; DSM1128): > 64 µg/mL

Cc1cc(Nc2nnc(-c3n[nH]c4ccc(C)cc34)s2)cc([N+](=O)[O-])c1
MIC (ATCC27853): 187 µg/mL

CO/N=C(\C(=O)N[C@@H]1C(=O)N2C(C(=O)O)=CCS[C@H]12)c1csc(N)n1
MIC (broth dilution; ATCC27853): 16 µg/mL

Cc1ccc2[nH]nc(-c3nnc(Nc4ccc(F)cc4)s3)c2c1
MIC (ATCC27853): 63.9 µg/mL

CNC(C)C1CCC(N)C(OC2C(N)CC(N)C(OC3OCC(C)(O)C(NC)C3O)C2O)O1 (stereo not shown)
MIC (broth dilution; ATCC27853): 2 µg/mL

COc1ccc2ccc(O)c(/C=N/[C@H]3CCCC[C@H]3/N=C/c3c(O)cccc3F)c2c1
MIC (broth dilution): > 40 µM

C[C@@H](O)[C@H]1C(=O)N2C(C(=O)O)=C(S[C@@H]3CN[C@H](C(=O)N(C)C)C3)[C@H](C)[C@H]12
MIC (broth dilution; ATCC27853): 0.25 µg/mL

CC(C)c1ccc(/C=C2\N=C(SCC(=O)O)N(c3ccccc3)C2=O)cc1
MIC (broth dilution; ATCC27 ATCC27853): 12 µg/mL

C[C@H]1[C@H](NC(=O)/C(=N\OC(C)(C)C(=O)O)c2csc(N)n2)C(=O)N1S(=O)(=O)O
MIC (broth dilution; ATCC27853): 2 µg/mL

CNC(C)C1CCC(N)C(OC2C(N)CC(N)C(OC3OCC(C)(O)C(NC)C3O)C2O)O1 (stereo not shown)
MIC (broth dilution): 2 µg/mL

CC[C@H]1OC(=O)[C@H](C)[C@@H](O[C@H]2C[C@@](C)(OC)[C@@H](O)[C@H](C)O2)[C@H](C)[C@@H](O[C@@H]2O[C@H](C)C[C@H](N(C)C)[C@H]2O)[C@](C)(O)C[C@@H](C)CN(C)[C@H](C)[C@@H](O)[C@]1(C)O
MIC (ATCC27853): < 98 µg/mL

COc1ccc2ccc(O)c(/C=N/[C@H]3CCCC[C@H]3/N=C/c3ccc(OCCN4CCCCC4)cc3O)c2c1
MIC (broth dilution; clinical isolate): > 40 µM

CCCCCCCCN=c1ccn(CCCCCCCCCCn2ccc(=NCCCCCCCC)cc2)cc1
MIC (PAO1): 2 µM

CCCCCCC#Cc1cncc(-c2nnc(SCc3cc([N+](=O)[O-])cc([N+](=O)[O-])c3)n2CCOC2OC(CN)C(O)C2O)c1 (stereo not shown)
MIC (broth dilution; DSM1128): > 64 µg/mL

Cc1ccc2[nH]nc(-c3nnc(Nc4cc(Cl)cc(Br)c4)s3)c2c1
MIC (ATCC27853): 224 µg/mL

C[C@@H](O)[C@H]1C(=O)N2C(C(=O)O)=C(SCCN=CN)C[C@H]12
MIC (broth dilution; ATCC27853): 4 µg/mL

Cc1ccc2[nH]nc(-c3nnc(Nc4ccc([N+](=O)[O-])cc4)s3)c2c1
MIC (ATCC27853): 105 µg/mL

CCCCCCC#Cc1cncc(-c2nnc(SCc3cc([N+](=O)[O-])cc([N+](=O)[O-])c3)n2C2CCNCC2)c1
MIC (broth dilution; DSM1128): > 64 µg/mL

Cc1ccc2[nH]nc(-c3nnc(Nc4ccc(O)cc4)s3)c2c1
MIC (ATCC27853): 63.9 µg/mL

C[C@@H](O)[C@H]1C(=O)N2C(C(=O)O)=C(S[C@@H]3CN[C@H](C(=O)N(C)C)C3)[C@H](C)[C@H]12
MIC (ATCC27853; drug-resistant strain): 0.25 µg/mL

Cc1ccc2[nH]nc(-c3nnc(Nc4ccc(Cl)c(Br)c4)s3)c2c1
MIC (ATCC27853): 254 µg/mL

COc1ccc2ccc(O)c(/C=N/[C@H]3CCCC[C@H]3/N=C/c3ccc(-c4ccccc4)cc3O)c2c1
MIC (broth dilution): > 40 µM
